Active and inactive are the calls of the source. The calls are words filed in the database; no cut-off is given here.

Urease subunit alpha/Urease subunit beta (Helicobacter pylori (strain ATCC 700392 / 26695) (Campylobacterpylori)), sequence (P14916 whole entry, looked up): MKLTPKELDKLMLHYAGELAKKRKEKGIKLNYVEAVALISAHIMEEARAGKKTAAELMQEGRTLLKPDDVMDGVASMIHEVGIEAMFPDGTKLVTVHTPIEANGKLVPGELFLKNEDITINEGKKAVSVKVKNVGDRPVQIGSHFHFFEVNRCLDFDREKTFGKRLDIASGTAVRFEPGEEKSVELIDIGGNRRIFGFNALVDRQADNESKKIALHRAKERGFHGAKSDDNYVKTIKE
Urease subunit alpha/Urease subunit beta (Helicobacter pylori (strain ATCC 700392 / 26695) (Campylobacterpylori)), sequence (P69996 whole entry, looked up): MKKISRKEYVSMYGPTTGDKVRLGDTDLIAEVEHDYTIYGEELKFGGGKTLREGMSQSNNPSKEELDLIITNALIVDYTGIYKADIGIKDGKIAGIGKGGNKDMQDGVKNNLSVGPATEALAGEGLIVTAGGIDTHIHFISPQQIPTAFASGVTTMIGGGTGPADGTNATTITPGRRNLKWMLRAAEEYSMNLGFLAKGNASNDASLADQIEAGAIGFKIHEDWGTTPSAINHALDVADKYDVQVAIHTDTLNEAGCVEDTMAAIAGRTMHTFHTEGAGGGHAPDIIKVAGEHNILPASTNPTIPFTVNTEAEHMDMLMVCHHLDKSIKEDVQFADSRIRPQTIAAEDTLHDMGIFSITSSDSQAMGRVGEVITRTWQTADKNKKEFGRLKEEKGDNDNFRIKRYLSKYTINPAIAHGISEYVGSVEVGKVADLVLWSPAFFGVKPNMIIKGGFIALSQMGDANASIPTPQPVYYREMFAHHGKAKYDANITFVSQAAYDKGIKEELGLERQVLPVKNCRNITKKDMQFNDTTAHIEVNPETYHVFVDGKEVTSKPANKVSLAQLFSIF

The target of one assay is Urease subunit alpha/Urease subunit beta (Helicobacter pylori (strain ATCC 700392 / 26695) (Campylobacterpylori), UniProt P69996). Put plainly: Inhibition of Helicobacter pylori ATCC 43504 urease assessed as ammonia production by indophenol method. An outline of the steps: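 Crude urease from H. pylori cells, grown 24 h at 37 °C microaerobically (5% O2, 10% CO2, 85% N2) in brucella broth with 10% heat-inactivated horse serum. Cells were washed in PBS pH 7.4 and stored at -80 °C; the extract was kept 1:1 in glycerol at 4 °C. Enzyme (4U) was preincubated with compound 3 h at room temperature. Percent inhibition was screened at 400 µg/mL; IC50 also determined.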
Urease subunit alpha/Urease subunit beta, sequence (P69996 whole entry): as the sequence (P69996 whole entry, looked up) above
Urease subunit alpha/Urease subunit beta, sequence (P14916 whole entry, further chain): as the sequence (P14916 whole entry, looked up) above
With `NC(Cc1ccc(O)cc1)c1ccc(O)c(O)c1O` (stereo unspecified), the half-maximal inhibitory concentration (IC50) is 47 µM. On the same count and under the same terms, for `CC(=O)NO` [ACETOHYDROXAMIC ACID] the value was 11 µM.

The target of another assay is Urease subunit alpha/Urease subunit beta (Helicobacter pylori (strain ATCC 700392 / 26695) (Campylobacterpylori)) (UniProt P69996+P14916). Put plainly: Inhibition of Helicobacter pylori ATCC 43504 urease assessed as ammonia production at 400 ug/mL by indophenol method. An outline of the steps:
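Crude urease prepared from H. pylori ATCC 43504 grown 24 h at 37 °C in brucella broth with 10% heat-inactivated horse serum, microaerobic (5% O2, 10% CO2, 85% N2). Cells washed in PBS pH 7.4, stored -80 °C; urease in equal-volume glycerol kept at 4 °C. Enzyme (4U) preincubated with compound 3 h at room temperature; ammonia production read by indophenol method; percent inhibition.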
With `O=C(Cc1ccc([N+](=O)[O-])cc1)c1ccc(O)cc1O`, the inhibition entry was “inactive”. The same measure, in the same setting: for `NC(Cc1ccc([N+](=O)[O-])cc1)c1ccc(O)cc1O` (stereo unspecified) the value was “inactive”. The same measure, in the same setting: in the case of `O/N=C(\Cc1ccc(F)cc1)c1ccc(O)c(O)c1O` it was 55%. Take `O=[N+]([O-])c1ccc(C/C(=N/O)c2ccc(O)cc2O)cc1`: the inhibition result is “inactive”. For the molecule `O/N=C(/Cc1ccc(O)cc1)c1ccc(O)c(O)c1O`, the inhibition is 73%. As for `COc1cc(O)c(/C(Cc2ccc(OO)cc2)=N/O)c(OC)c1`, the inhibition came to 15%. Same read-out and setting: for `COc1ccc(C/C(=N\O)c2ccc(O)cc2O)cc1` the value was 36%.

As to `COc1c(O)cc(O)c(/C(Cc2ccc(O)cc2)=N/O)c1O`, the inhibition amounted to 38%. For the molecule `COc1cc(O)c(C(=O)Cc2ccc(OO)cc2)c(OC)c1`, the inhibition result is “inactive”.

For `O=C(Cc1ccc(F)cc1)c1ccc(O)cc1O`, the inhibition was 16%. Consider `O=C(Cc1ccc(O)cc1)c1c(O)cc(O)cc1O`, for which the inhibition result was “inactive”. On to `NC(Cc1ccc(O)cc1)c1ccc(O)c(O)c1O` (stereo unspecified), for which the inhibition was determined as 97.3%. As to `COc1ccc(CC(N)c2ccc(O)cc2O)cc1` (stereo unspecified), the inhibition stood at 73%. Same read-out and setting: for `COc1ccc(CC(=O)c2ccc(OC)c(OC)c2OC)cc1` the value was “inactive”; for `NC(Cc1ccc(O)cc1)c1c(O)cc(O)cc1O` (stereo unspecified), 28%. Same read-out and setting: for `COc1ccc(CC(=N)c2ccc(OC)c(OC)c2OC)cc1` the value was 11%. Same read-out and setting: in the case of `COc1ccc(C/C(=N/O)c2ccc(OC)c(OC)c2OC)cc1` it was “inactive”; in that of `COc1cc(O)c(C(N)Cc2ccc(OO)cc2)c(OC)c1` (stereo unspecified), “inactive”.

Take `O=C(Cc1ccc(F)cc1)c1ccc(O)c(O)c1O`: the inhibition was 44%.

Take `O/N=C(\Cc1ccc(O)cc1)c1ccc(O)c(O)c1`: the inhibition worked out at 62%.

As for `O/N=C(\Cc1ccc(O)cc1)c1c(O)cc(O)cc1O`, the inhibition was 13%. Still for that read-out and setting: for `NC(Cc1ccc(F)cc1)c1ccc(O)cc1O` (stereo unspecified) the value was 48%; for `O/N=C(/Cc1ccc(F)cc1)c1ccc(O)cc1O`, 23%; for `NC(Cc1ccc(F)cc1)c1ccc(O)c(O)c1O` (stereo unspecified), 80%.
